Active and inactive are the calls of the source. The calls are words filed in the database; no cut-off is given here.
Assays:
[1] = tested on: BMDM; assay: Immunostimulatory activity in C57BL/6 mouse BMDM assessed as increase in IL-6 production at 20 ug/ml after 6 to 72 hrs by ELISA; format: functional, cell-based
In short: (§1)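 Bone marrow macrophages from wild-type C57BL/6 mice (0.5 × 10^6/well) were grown for 24 h, then given fresh medium containing compound at 20 μg/mL for 6, 24, 48 and 72 h. Three independent experiments were run, means ± SD.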

[2] = tested on: BMDM; assay: Immunostimulatory activity in C57BL/6 mouse BMDM assessed as increase in TNFalpha production at 20 ug/ml after 6 to 72 hrs by ELISA; format: functional, cell-based; in short: as §1
[3] = tested on: BMDM; assay: Immunostimulatory activity in C57BL/6 mouse BMDM assessed as increase in IL-2 production at 20 ug/ml after 6 to 72 hrs by immunoassay; format: functional, cell-based; in short: as §1
[4] = tested on: BMDM; assay: Immunostimulatory activity in C57BL/6 mouse BMDM assessed as increase in IL-4 production at 20 ug/ml after 6 to 72 hrs by immunoassay; format: functional, cell-based; in short: as §1
[5] = tested on: BMDM; assay: Immunostimulatory activity in C57BL/6 mouse BMDM assessed as increase in IL-5 production at 20 ug/ml after 6 to 72 hrs by immunoassay; format: functional, cell-based; in short: as §1
[6] = tested on: BMDM; assay: Immunostimulatory activity in C57BL/6 mouse BMDM assessed as increase in IL-10 production at 20 ug/ml after 6 to 72 hrs by immunoassay; format: functional, cell-based; in short: as §1
[7] = tested on: BMDM; assay: Immunostimulatory activity in C57BL/6 mouse BMDM assessed as increase in IL-12 production at 20 ug/ml after 6 to 72 hrs by immunoassay; format: functional, cell-based; in short: as §1
[8] = tested on: BMDM; assay: Immunostimulatory activity in C57BL/6 mouse BMDM assessed as increase in IFN-gamma production at 20 ug/ml after 6 to 72 hrs by immunoassay; format: functional, cell-based; in short: as §1
[9] = tested on: BMDM; assay: Immunostimulatory activity in C57BL/6 mouse BMDM assessed as increase in GM-CSF production at 20 ug/ml after 6 to 72 hrs by immunoassay; format: functional, cell-based; in short: as §1
[10] = tested on: BMDM; assay: Immunostimulatory activity in C57BL/6 mouse BMDM assessed as increase in MHC-class 2 production at 20 ug/ml after 6 to 72 hrs by flow cytometric method; format: functional, cell-based
In short: (§2)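 C57BL/6 BMDM (0.5 × 10^6/well) were stimulated with compound at 20 μg/mL for 6, 24, 48 and 72 h. Cells were then stained with phycoerythrin-conjugated anti-CD40, anti-CD80 or anti-CD86, plus allophycocyanin-conjugated anti-MHC class II. Isotype antibodies set nonspecific binding, and cells were analysed by flow cytometry. Three independent experiments were run.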

[11] = tested on: BMDM; assay: Immunostimulatory activity in C57BL/6 mouse BMDM assessed as increase in CD40 production at 20 ug/ml after 6 to 72 hrs by flow cytometric method; format: functional, cell-based; in short: as §2
[12] = tested on: BMDM; assay: Immunostimulatory activity in C57BL/6 mouse BMDM assessed as increase in CD80 production at 20 ug/ml after 6 to 72 hrs by flow cytometric method; format: functional, cell-based; in short: as §2
[13] = tested on: BMDM; assay: Immunostimulatory activity in C57BL/6 mouse BMDM assessed as increase in CD86 production at 20 ug/ml after 6 to 72 hrs by flow cytometric method; format: functional, cell-based; in short: as §2
[14] = tested on: THP-1; assay: Immunostimulatory activity in human THP1 cells assessed as increase in IL-8 production at 20 ug/ml after 6 to 72 hrs by ELISA; format: functional, cell-based
In short: (§3)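 THP-1 cells (0.5 × 10^6/well) were grown in RPMI/10% FBS for 24 h, then given fresh medium containing compound at 20 μg/mL for 6, 24, 48 and 72 h. Cell-free supernatants were assayed for IL-8 and IL-6 by ELISA, and for IL-10, IFN-γ and TNF-α by a human Th1/Th2 multiplex bead immunoassay. Results were pooled from three independent experiments, means ± SD.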

[15] = tested on: THP-1; assay: Immunostimulatory activity in human THP1 cells assessed as increase in IL-10 production at 20 ug/ml after 6 to 72 hrs by immunoassay; format: functional, cell-based; in short: as §3
[16] = tested on: THP-1; assay: Immunostimulatory activity in human THP1 cells assessed as increase in TNF-alpha production at 20 ug/ml after 6 to 72 hrs by immunoassay; format: functional, cell-based; in short: as §3
[17] = tested on: THP-1; assay: Immunostimulatory activity in human THP1 cells assessed as increase in IL-6 production at 20 ug/ml after 6 to 72 hrs by ELISA; format: functional, cell-based; in short: as §3
[18] = tested on: THP-1; assay: Immunostimulatory activity in human THP1 cells assessed as increase in IFN-gamma production at 20 ug/ml after 6 to 72 hrs by immunoassay; format: functional, cell-based; in short: as §3
[19] = tested on: THP-1; assay: Cytotoxicity against human THP1 cells assessed as decrease in cell viability at 0.1 to 20 ug/ml after 6 to 48 hrs by SRB assay; format: cell-based
In short: (§4)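 THP-1 cells and C57BL/6 wild-type bone marrow-derived macrophages were kept in RPMI with 10% FBS, penicillin and streptomycin at 37 °C and 5% CO2. BMDM medium also contained gentamycin. Cells were exposed to compound at 20, 10, 1 and 0.1 μg/mL, and viability was read with a colorimetric assay.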

[20] = Cytotoxicity against C57BL/6 mouse BMDM assessed as decrease in cell viability at 20 ug/ml after 6 to 48 hrs by SRB assay; format: cell-based; in short: as §4

Row | SMILES | Activity [1] | Activity [2] | Activity [3] | Activity [4] | Activity [5] | Activity [6] | Activity [7] | Activity [8] | Activity [9] | Activity [10] | Activity [11] | Activity [12] | Activity [13] | Activity [14] | Activity [15] | Activity [16] | Activity [17] | Activity [18] | Activity [19] | Activity [20]
1 | CCCCCCCCCCCCCC(=O)O[C@H](CCCCCCCCCCC)CC(=O)O[C@@H]1[C@@H](NC(=O)C[C@@H](CCCCCCCCCCC)OC(=O)CCCCCCCCCCC)[C@H](OC[C@H]2OC(O)[C@H](NC(=O)C[C@H](O)CCCCCCCCCCC)[C@@H](OC(=O)C[C@H](O)CCCCCCCCCCC)[C@@H]2O)O[C@H](C(=O)O)[C@H]1OP(=O)(O)O (stereo partly specified) | Active | Active | inactive | inactive | inactive | inactive | inactive | inactive | inactive | inactive | inactive | inactive | inactive | Active | Active | Active | Active | inactive | Non-Toxic | –
2 | CCCCCCCCCCCCCC(=O)O[C@H](CCCCCCCCCCC)CC(=O)O[C@@H]1[C@@H](NC(=O)C[C@@H](CCCCCCCCCCC)OC(=O)CCCCCCCCCCC)[C@H](OC[C@H]2OC(O)[C@H](NC(=O)C[C@H](O)CCCCCCCCCCC)[C@@H](OC(=O)C[C@H](O)CCCCCCCCCCC)[C@@H]2O)O[C@H](C(=O)NCCCCCSCCCO[C@H]2O[C@H](CO)[C@H](O)[C@H](O[C@@H]3O[C@H](CO)[C@H](O)[C@H](O)[C@H]3O)[C@H]2NC(C)=O)[C@H]1OP(=O)(O)O (stereo partly specified) | Active | inactive | inactive | inactive | inactive | inactive | inactive | inactive | inactive | inactive | inactive | inactive | inactive | Active | Active | Active | – | Active | Non-Toxic | –
3 | C#CCCCCNC(=O)[C@H]1O[C@@H](OC[C@H]2OC(O)[C@H](NC(=O)C[C@H](O)CCCCCCCCCCC)[C@@H](OC(=O)C[C@H](O)CCCCCCCCCCC)[C@@H]2O)[C@H](NC(=O)C[C@@H](CCCCCCCCCCC)OC(=O)CCCCCCCCCCC)[C@@H](OC(=O)C[C@@H](CCCCCCCCCCC)OC(=O)CCCCCCCCCCCCC)[C@@H]1OP(=O)(O)O (stereo partly specified) | Active | Active | inactive | inactive | inactive | inactive | inactive | inactive | inactive | inactive | inactive | inactive | inactive | Active | Active | Active | – | inactive | Non-Toxic | Toxic
4 | CCCCCCCCCCCCCC(=O)O[C@H](CCCCCCCCCCC)CC(=O)O[C@@H]1[C@@H](NC(=O)C[C@@H](CCCCCCCCCCC)OC(=O)CCCCCCCCCCC)[C@H](OC[C@H]2OC(O)[C@H](NC(=O)C[C@H](O)CCCCCCCCCCC)[C@@H](OC(=O)C[C@H](O)CCCCCCCCCCC)[C@@H]2O)O[C@H](C(=O)NCCCCCSCCCO[C@H]2O[C@H](CO)[C@H](O)[C@H](O)[C@H]2NC(C)=O)[C@H]1OP(=O)(O)O (stereo partly specified) | – | Active | inactive | inactive | inactive | inactive | inactive | inactive | inactive | inactive | inactive | inactive | inactive | Active | Active | – | Active | Active | Non-Toxic | Toxic
5 | C=CCCCNC(=O)[C@H]1O[C@@H](OC[C@H]2OC(O)[C@H](NC(=O)C[C@H](O)CCCCCCCCCCC)[C@@H](OC(=O)C[C@H](O)CCCCCCCCCCC)[C@@H]2O)[C@H](NC(=O)C[C@@H](CCCCCCCCCCC)OC(=O)CCCCCCCCCCC)[C@@H](OC(=O)C[C@@H](CCCCCCCCCCC)OC(=O)CCCCCCCCCCCCC)[C@@H]1OP(=O)(O)O (stereo partly specified) | Active | – | inactive | inactive | inactive | inactive | inactive | inactive | inactive | inactive | inactive | inactive | inactive | Active | Active | Active | Active | Active | Non-Toxic | Toxic
6 | CCCCCCCCCCCCCC(=O)O[C@H](CCCCCCCCCCC)CC(=O)O[C@@H]1[C@@H](NC(=O)C[C@@H](CCCCCCCCCCC)OC(=O)CCCCCCCCCCC)[C@H](OC[C@H]2OC(O)[C@H](NC(=O)C[C@H](O)CCCCCCCCCCC)[C@@H](OC(=O)C[C@H](O)CCCCCCCCCCC)[C@@H]2O)O[C@H](C(=O)NCCCCCCN=[N+]=[N-])[C@H]1OP(=O)(O)O (stereo partly specified) | – | – | inactive | inactive | inactive | inactive | inactive | inactive | inactive | inactive | inactive | inactive | inactive | Active | Active | Active | – | inactive | Non-Toxic | –
7 | CCCCCCCCCCCCCC(=O)O[C@H](CCCCCCCCCCC)CC(=O)O[C@@H]1[C@@H](NC(=O)C[C@@H](CCCCCCCCCCC)OC(=O)CCCCCCCCCCC)[C@H](OC[C@H]2OC(O)[C@H](NC(=O)C[C@@H](CCCCCCCCCCC)OC(=O)C[C@H](O)CCCCCCCCCCCCC)[C@@H](O)[C@@H]2O)O[C@H](CO)[C@H]1OP(=O)(O)O (stereo partly specified) | – | – | – | – | – | – | – | – | – | Active | Active | Active | Active | Active | Active | – | – | inactive | – | –

Source: ChEMBL document CHEMBL4052816, “Development of Clickable Monophosphoryl Lipid A Derivatives toward Semisynthetic Conjugates with Tumor-Associated Carbohydrate Antigens” (J Med Chem, 2017)
